Measured values: article PMC11539005 (RSC Advances, 2024)
Several values for one entry are separate records, joined by “and”; a condition that tells them apart may be missing. Identical values can stand only once.

What was measured:
[1] = tested on: HepG2; assay: MTT anti-proliferative assay on HepG2; format: cell-based; conditions: Homo sapiens, HepG2, read-out: HepG2 (IC50)
Method in brief: (§1)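 Human MCF-7 and HepG2 cancer cell lines exposed to test compounds. Anti-proliferative IC50 given in μM. Each reported value is the mean of IC50 values from three separate experiments.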

[2] = tested on: MCF-7; assay: MTT anti-proliferative assay on MCF-7; format: cell-based; conditions: Homo sapiens, MCF7, read-out: MCF-7 (IC50)
Method in brief: as §1

[3] = tested on: caspase-9; assay: RT-PCR caspase-9 expression in MCF-7 cells; format: cell-based; conditions: MCF-7, 0.06 µM; control 1
[4] = tested on: caspase-8; assay: RT-PCR caspase-8 expression in MCF-7 cells; format: cell-based; conditions: MCF-7, 0.06 µM; control 1
[5] = molecular target: CDK8 (Homo sapiens, UniProt P49336); assay: Kinase profiling test, CDK8; format: biochemical; conditions: CDK8 IC50 (mean ± SD)
[6] = molecular target: EGFR (Homo sapiens, UniProt P00533); assay: Kinase profiling test, EGFR; format: biochemical
[7] = tested on: MCF-7 cells; assay: Apoptosis assay; format: cell-based; conditions: MCF-7, 0.06 µM, 72 h
[8] = tested on: WI-38; assay: Safety assay: cytotoxicity against normal human lung cells; format: cell-based
Method in brief: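 Normal human lung WI-38 cells exposed to test compound for in vitro cytotoxicity. IC50 in μM is the mean of IC50 values from three separate experiments. Selectivity index = IC50 in WI-38 / IC50 in MCF-7 or HepG2 cancer cells.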

[9] = molecular target: PIK3α (Homo sapiens, UniProt P42336); assay: Kinase profiling test, PIK3α; format: biochemical
[10] = molecular target: BRAF (Homo sapiens, UniProt P15056); assay: Kinase profiling test, BRAF; format: biochemical
[11] = molecular target: VEGFR-2 (Homo sapiens, UniProt P35968); assay: biochemical
[12] = tested on: MCF-7 cells; assay: Cell cycle analysis by flow cytometry; format: cell-based; conditions: MCF-7, 0.06 µM, 72 h

Chain of VEGFR-2 (P35968 20-1356): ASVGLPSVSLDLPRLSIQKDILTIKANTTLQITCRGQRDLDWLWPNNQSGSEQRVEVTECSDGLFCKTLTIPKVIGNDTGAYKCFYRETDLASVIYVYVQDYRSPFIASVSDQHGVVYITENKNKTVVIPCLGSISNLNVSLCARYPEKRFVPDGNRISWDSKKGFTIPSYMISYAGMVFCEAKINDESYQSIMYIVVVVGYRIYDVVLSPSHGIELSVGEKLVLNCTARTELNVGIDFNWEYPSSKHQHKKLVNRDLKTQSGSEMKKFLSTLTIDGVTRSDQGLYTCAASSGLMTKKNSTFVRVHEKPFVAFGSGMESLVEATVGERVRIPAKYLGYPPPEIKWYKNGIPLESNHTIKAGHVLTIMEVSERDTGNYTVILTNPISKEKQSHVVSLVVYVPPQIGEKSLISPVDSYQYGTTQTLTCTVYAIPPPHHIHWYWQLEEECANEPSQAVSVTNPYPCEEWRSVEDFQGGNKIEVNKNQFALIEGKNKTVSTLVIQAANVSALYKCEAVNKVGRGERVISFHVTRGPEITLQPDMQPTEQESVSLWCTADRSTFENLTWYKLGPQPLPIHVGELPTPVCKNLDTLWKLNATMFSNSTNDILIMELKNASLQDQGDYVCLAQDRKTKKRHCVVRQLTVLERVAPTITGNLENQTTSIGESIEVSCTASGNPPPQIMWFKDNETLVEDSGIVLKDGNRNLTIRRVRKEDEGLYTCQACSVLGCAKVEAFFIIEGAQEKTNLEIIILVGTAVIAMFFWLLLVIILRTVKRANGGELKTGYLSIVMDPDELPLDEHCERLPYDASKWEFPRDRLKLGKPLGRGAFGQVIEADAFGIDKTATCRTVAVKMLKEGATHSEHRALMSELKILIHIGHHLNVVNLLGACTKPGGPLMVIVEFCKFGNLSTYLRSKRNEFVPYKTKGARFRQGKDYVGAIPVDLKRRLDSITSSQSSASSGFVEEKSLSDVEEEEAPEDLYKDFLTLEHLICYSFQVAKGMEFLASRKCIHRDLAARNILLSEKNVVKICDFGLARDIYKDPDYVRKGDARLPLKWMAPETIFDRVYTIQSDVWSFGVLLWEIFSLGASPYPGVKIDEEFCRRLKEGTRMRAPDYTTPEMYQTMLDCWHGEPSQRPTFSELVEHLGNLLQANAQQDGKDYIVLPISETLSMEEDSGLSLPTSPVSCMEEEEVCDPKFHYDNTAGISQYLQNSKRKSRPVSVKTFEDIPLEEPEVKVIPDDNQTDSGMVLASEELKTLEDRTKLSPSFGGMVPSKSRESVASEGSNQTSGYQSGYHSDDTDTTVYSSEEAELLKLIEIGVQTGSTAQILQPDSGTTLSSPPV
Chain of EGFR (P00533 25-1210): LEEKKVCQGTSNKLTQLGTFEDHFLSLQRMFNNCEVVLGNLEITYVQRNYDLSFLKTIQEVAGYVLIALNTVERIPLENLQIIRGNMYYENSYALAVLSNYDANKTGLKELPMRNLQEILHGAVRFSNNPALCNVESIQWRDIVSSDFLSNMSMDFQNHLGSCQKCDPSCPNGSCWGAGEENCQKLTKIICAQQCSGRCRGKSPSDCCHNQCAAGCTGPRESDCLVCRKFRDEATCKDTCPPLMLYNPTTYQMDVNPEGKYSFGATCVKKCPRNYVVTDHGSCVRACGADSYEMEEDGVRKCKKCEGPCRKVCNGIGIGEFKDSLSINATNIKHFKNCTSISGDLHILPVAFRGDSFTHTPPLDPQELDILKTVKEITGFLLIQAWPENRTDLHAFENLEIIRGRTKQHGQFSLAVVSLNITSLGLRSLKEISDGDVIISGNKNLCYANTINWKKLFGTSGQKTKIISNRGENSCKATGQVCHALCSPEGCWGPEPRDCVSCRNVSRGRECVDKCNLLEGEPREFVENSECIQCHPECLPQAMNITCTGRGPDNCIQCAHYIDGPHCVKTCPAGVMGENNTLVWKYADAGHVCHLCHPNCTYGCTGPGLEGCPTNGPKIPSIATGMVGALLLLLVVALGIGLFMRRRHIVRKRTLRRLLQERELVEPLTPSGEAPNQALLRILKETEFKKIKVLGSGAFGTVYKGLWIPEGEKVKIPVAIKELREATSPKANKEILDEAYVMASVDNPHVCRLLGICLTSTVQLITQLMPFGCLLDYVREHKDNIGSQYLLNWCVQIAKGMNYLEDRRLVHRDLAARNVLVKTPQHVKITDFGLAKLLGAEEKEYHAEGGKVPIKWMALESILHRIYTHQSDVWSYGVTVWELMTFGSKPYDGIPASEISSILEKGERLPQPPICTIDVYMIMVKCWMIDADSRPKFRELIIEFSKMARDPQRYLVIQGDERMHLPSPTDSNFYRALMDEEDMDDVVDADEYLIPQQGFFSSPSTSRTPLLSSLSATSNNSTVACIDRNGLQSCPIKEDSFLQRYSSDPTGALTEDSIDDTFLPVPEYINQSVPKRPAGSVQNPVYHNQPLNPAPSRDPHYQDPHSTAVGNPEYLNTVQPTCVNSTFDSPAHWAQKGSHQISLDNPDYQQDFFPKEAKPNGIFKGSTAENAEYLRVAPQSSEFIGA
Chain of BRAF (P15056 whole entry): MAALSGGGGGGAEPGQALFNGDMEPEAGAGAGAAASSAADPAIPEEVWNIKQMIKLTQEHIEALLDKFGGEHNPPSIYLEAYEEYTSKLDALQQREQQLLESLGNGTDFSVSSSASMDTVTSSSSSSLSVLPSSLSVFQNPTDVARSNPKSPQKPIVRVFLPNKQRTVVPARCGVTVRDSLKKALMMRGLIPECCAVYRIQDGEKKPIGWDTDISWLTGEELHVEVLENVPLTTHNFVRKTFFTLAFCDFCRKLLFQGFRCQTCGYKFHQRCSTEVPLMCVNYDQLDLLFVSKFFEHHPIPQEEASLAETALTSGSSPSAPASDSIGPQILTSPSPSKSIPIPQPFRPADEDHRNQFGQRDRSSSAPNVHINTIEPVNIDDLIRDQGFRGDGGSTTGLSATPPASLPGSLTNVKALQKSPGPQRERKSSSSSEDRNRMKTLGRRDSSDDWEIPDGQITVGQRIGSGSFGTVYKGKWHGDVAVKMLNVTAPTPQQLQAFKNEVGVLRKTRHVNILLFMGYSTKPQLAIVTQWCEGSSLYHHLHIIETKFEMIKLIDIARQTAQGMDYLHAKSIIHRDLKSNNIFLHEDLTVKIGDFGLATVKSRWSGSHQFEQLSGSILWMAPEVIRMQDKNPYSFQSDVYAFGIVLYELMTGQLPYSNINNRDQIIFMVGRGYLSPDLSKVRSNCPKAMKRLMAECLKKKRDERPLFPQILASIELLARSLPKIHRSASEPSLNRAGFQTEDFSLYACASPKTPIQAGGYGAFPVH
Chain of PIK3α (P42336 whole entry): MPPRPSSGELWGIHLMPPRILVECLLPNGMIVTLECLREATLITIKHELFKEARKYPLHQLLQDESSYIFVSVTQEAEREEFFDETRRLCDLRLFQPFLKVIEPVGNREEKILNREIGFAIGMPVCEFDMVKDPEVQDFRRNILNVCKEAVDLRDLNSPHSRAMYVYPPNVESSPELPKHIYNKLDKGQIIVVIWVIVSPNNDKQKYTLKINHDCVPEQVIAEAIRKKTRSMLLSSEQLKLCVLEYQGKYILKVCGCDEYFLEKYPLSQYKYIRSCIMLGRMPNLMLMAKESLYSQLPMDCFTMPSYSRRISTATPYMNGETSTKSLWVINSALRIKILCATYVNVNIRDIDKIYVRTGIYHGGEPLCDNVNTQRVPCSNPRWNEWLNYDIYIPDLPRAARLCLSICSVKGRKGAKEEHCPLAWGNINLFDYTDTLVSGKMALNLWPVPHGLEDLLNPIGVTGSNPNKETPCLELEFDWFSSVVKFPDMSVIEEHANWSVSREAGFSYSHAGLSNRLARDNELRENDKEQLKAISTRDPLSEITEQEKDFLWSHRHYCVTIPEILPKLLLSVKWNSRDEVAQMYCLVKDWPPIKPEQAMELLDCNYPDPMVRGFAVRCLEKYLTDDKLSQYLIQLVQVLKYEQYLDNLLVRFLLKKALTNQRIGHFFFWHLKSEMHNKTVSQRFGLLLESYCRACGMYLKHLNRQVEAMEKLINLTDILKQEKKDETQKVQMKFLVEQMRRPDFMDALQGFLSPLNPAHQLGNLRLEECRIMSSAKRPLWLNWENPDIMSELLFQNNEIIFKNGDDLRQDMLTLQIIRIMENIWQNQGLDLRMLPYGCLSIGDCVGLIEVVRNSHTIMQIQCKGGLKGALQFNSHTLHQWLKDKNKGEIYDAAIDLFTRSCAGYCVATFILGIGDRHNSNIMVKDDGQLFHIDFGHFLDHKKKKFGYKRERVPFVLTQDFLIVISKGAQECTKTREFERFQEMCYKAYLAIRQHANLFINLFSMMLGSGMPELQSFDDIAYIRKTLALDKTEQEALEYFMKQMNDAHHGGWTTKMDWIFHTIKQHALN
Chain of PIK3α (P27986 whole entry partner): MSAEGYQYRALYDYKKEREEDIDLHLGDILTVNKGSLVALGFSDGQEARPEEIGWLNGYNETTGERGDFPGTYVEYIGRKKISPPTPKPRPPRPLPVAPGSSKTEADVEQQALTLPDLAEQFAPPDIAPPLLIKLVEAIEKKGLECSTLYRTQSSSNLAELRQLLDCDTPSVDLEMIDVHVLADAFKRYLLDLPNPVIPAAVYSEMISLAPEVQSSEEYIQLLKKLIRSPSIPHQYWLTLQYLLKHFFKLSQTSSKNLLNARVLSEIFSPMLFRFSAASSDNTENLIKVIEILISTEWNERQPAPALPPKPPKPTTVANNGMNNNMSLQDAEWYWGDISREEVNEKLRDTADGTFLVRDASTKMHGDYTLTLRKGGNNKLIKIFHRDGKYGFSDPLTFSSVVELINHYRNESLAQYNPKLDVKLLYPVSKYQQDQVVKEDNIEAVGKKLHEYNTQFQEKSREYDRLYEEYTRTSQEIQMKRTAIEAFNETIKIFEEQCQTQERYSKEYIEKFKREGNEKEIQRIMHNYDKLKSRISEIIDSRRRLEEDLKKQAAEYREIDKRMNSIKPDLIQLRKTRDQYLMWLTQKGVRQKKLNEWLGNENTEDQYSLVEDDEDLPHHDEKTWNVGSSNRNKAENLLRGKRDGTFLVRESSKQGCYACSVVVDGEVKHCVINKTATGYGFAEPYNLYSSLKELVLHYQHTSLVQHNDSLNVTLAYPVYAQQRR

## CNC(=O)c1cc(Oc2ccc(NC(=O)Nc3ccc(Cl)c(C(F)(F)F)c3)cc2)ccn1 [Sorafenib, reference compound]
[1]
  IC50: 130 ± 30 nM
[2]
  IC50: 140 ± 30 nM

## CCOC(=O)c1nn(-c2cccc(Cl)c2)/c(=N/N=C(\C)c2ccc(NC(=O)c3ccc(Cl)cc3)cc2)s1 [Compound 21b, Ethyl (Z)-5-(((E)-1-(4-(4-Chlorobenzamido)phenyl)ethylidene)hydrazono)-4-(3-chlorophenyl)-4,5-dihydro-1,3,4-thiadiazole-2-carboxylate]
[1]
  IC50: 130 ± 10 nM
[2]
  IC50: 140 ± 10 nM

## CC(=O)c1nn(-c2ccccc2Cl)/c(=N/N=C(\C)c2ccc(NC(=O)c3ccccc3)cc2)s1 [Compound 20a, N-(4-((E)-1-(((Z)-5-Acetyl-3-(2-chlorophenyl)-1,3,4-thiadiazol-2(3H)-ylidene)hydrazono)ethyl)phenyl)benzamide]
[1]
  IC50: 130 ± 10 nM
[2]
  IC50: 60 ± 10 nM

## CCOC(=O)c1nn(-c2cccc(Cl)c2)/c(=N/N=C(\C)c2ccc(NC(=O)c3ccccc3)cc2)s1 [Compound 21a, Ethyl (Z)-5-(((E)-1-(4-benzamidophenyl)ethylidene)hydrazono)-4-(3-chlorophenyl)-4,5-dihydro-1,3,4-thiadiazole-2-carboxylate]
[1]
  IC50: 150 ± 10 nM
[2]
  IC50: 190 ± 10 nM

## CC(=O)Nc1ccc(/C(C)=N/N=c2\sc(C(C)=O)nn2-c2ccc(C)cc2)cc1 [Compound 16, N-(4-((E)-1-(((Z)-5-Acetyl-3-(p-tolyl)-1,3,4-thiadiazol-2(3H)-ylidene)hydrazono)ethyl)phenyl) acetamide]
[1]
  IC50: 9920 ± 220 nM
[2]
  IC50: 1250 ± 20 nM

## CC(=O)c1nn(-c2ccc(C)cc2)/c(=N/N=C(\C)c2ccc(NC(=O)c3ccccc3)cc2)s1 [Compound 20b, N-(4-((E)-1-(((Z)-5-Acetyl-3-(p-tolyl)-1,3,4-thiadiazol-2(3H)-ylidene)hydrazono)ethyl)phenyl) benzamide]
[3]
  Caspase-9 RT-PCR (fold change): 5.44 fold change and 5.4353 fold change
[4]
  Caspase-8 RT-PCR (fold change): 3.42 fold change and 3.4176 fold change
[5]
  IC50: 266 ± 58 nM
[6]
  IC50: 1430 ± 85 nM
[7]; control 0.24
  Late apoptosis: 15.99%
[7]; control 0.61
  Early apoptosis: 18.48%
[7]; control 1.43
  Necrosis: 4.14%
[7]; untreated 0.85
  Total apoptosis: 34.47%
[1]
  IC50: 140 ± 10 nM
[8]; Homo sapiens, WI-38, read-out: WI-38 IC50
  IC50: 190 ± 10 nM
[8]; SI = IC50 in normal cells (WI-38)/IC50 in HepG2
  Selectivity index HepG2: 1.4
[8]; SI = IC50 in normal cells (WI-38)/IC50 in MCF-7
  Selectivity index MCF-7: 3.8
[2]
  IC50: 50 ± 10 nM
[9]
  IC50: 2140 ± 95 nM
[10]
  IC50: 5840 ± 250 nM
[11]; VEGFR-2 IC50, mean of three experiments
  IC50: 51.1 nM and 51 nM
[11]; VEGFR-2 inhibition
  IC50: 24 nM
[12]; control 13.72
  Cell cycle distribution % G2/M: 11.99%
[12]; control 23.91
  Cell cycle distribution % S: 18.76%
[12]; control 62.37
  Cell cycle distribution % G0-G1: 69.25%
